{
  "source": "ChEMBL document CHEMBL1629542",
  "about": "“Epigallocatechin gallate inactivates clinical isolates of herpes simplex virus” (Antimicrob Agents Chemother, 2008)",
  "key": {"Human alphaherpesvirus 2 [1]": {"test_system": "Human alphaherpesvirus 2", "assay": "Antiviral activity against Human herpesvirus 2 strain 333 infected in African green monkey vero cells assessed as log reduction in viral titer at 100 uM after 60 mins", "type": "functional", "how_it_was_run": "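Lab strain HSV-2 333 was grown and titrated either in CV-1 cells or in Vero cells. Virus was incubated with 100 μM EGCG for 60 min, then titrated as tenfold dilutions for 5 days at 37°C with CPE scoring. Reed-Muench TCID50 of treated versus control virus gave the titer decrease. Mean of three experiments.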"}, "Human alphaherpesvirus 2 [2]": {"test_system": "Human alphaherpesvirus 2", "assay": "Antiviral activity against Human herpesvirus 2 isolate P2 infected in African green monkey CV1 cells assessed as log reduction in viral titer at 100 uM within 10 mins", "type": "functional, CV-1", "how_it_was_run": "(§1)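 HSV-2 clinical isolates from clarified CV-1 supernatants were held with 100 μM EGCG for timed intervals, from 10 min onward. Surviving virus was titrated on CV-1 cells by 10-fold dilution and 5-day CPE scoring, with TCID50 by Reed-Muench. Values are mean ± SD, three experiments.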"}, "Human alphaherpesvirus 2 [3]": {"test_system": "Human alphaherpesvirus 2", "assay": "Antiviral activity against Human herpesvirus 2 isolate P12 infected in African green monkey CV1 cells assessed as log reduction in viral titer at 100 uM within 10 mins", "type": "functional, CV-1", "how_it_was_run": "as §1"}, "Human alphaherpesvirus 2 [4]": {"test_system": "Human alphaherpesvirus 2", "assay": "Antiviral activity against Human herpesvirus 2 isolate P27 infected in African green monkey CV1 cells assessed as log reduction in viral titer at 100 uM within 10 mins", "type": "functional, CV-1", "how_it_was_run": "(§2)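 Time course: clarified CV-1 supernatant of HSV-2 (clinical isolates or strain 333) was exposed to 100 μM EGCG for increasing times. It was then titrated by tenfold dilution on CV-1 cells, three wells per dilution, for 5 days at 37°C with CPE read-out. Reed-Muench TCID50 was compared with the untreated titer. Mean of three separate experiments.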"}, "Human alphaherpesvirus 2 [5]": {"test_system": "Human alphaherpesvirus 2", "assay": "Antiviral activity against Human herpesvirus 2 isolate P12 infected in African green monkey CV1 cells assessed as log reduction in viral titer at 100 uM within 20 mins", "type": "functional, CV-1", "how_it_was_run": "as §1"}, "Human alphaherpesvirus 2 [6]": {"test_system": "Human alphaherpesvirus 2", "assay": "Antiviral activity against Human herpesvirus 2 isolate P27 infected in African green monkey CV1 cells assessed as log reduction in viral titer at 100 uM within 20 mins", "type": "functional, CV-1", "how_it_was_run": "as §2"}, "Human alphaherpesvirus 1 [7]": {"test_system": "Human alphaherpesvirus 1", "assay": "Antiviral activity against Human herpesvirus 1 isolate P25 infected in African green monkey vero cells assessed as log reduction in viral titer at 100 uM after 40 to 60 mins", "type": "functional", "how_it_was_run": "(§3)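 In the time course, HSV-1 clinical isolates (clarified Vero supernatants) were exposed to 100 μM EGCG for varying times up to 60 min. Residual infectivity was then titrated on Vero cells by 5-day CPE endpoint with Reed-Muench calculation. Mean ± SD of three separate experiments.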"}, "Human alphaherpesvirus 1 [8]": {"test_system": "Human alphaherpesvirus 1", "assay": "Antiviral activity against Human herpesvirus 1 isolate P38 infected in African green monkey vero cells assessed as log reduction in viral titer at 100 uM after 40 to 60 mins", "type": "functional", "how_it_was_run": "as §3"}, "Human alphaherpesvirus 1 [9]": {"test_system": "Human alphaherpesvirus 1", "assay": "Antiviral activity against Human herpesvirus 1 isolate P25 infected in African green monkey vero cells assessed as log reduction in viral titer at 100 uM after 30 mins", "type": "functional", "how_it_was_run": "as §3"}, "Human alphaherpesvirus 1 [10]": {"test_system": "Human alphaherpesvirus 1", "assay": "Antiviral activity against Human herpesvirus 1 isolate P38 infected in African green monkey vero cells assessed as log reduction in viral titer at 100 uM after 30 mins", "type": "functional", "how_it_was_run": "as §3"}, "Human alphaherpesvirus 1 [11]": {"test_system": "Human alphaherpesvirus 1", "assay": "Antiviral activity against Human herpesvirus 1 isolate P42 infected in African green monkey vero cells assessed as log reduction in viral titer at 100 uM after 30 mins", "type": "functional", "how_it_was_run": "as §3"}, "Human alphaherpesvirus 1 [12]": {"test_system": "Human alphaherpesvirus 1", "assay": "Antiviral activity against Human herpesvirus 1 isolate P56 infected in African green monkey vero cells assessed as log reduction in viral titer at 100 uM within 20 mins", "type": "functional", "how_it_was_run": "as §3"}, "Human alphaherpesvirus 2 [13]": {"test_system": "Human alphaherpesvirus 2", "assay": "Antiviral activity against Human herpesvirus 2 strain 333 infected in African green monkey CV-1 cells assessed as log reduction in viral titer at 100 uM after 20 mins", "type": "functional", "how_it_was_run": "as §2"}, "Human alphaherpesvirus 1 [14]": {"test_system": "Human alphaherpesvirus 1", "assay": "Antiviral activity against Human herpesvirus 1 F1 assessed as damage of viral particle at 100 uM after 2 hrs by electron microscopy", "type": "functional, organism-based"}, "Human alphaherpesvirus 1 [15]": {"test_system": "Human alphaherpesvirus 1", "assay": "Antiviral activity against Human herpesvirus 1 F1 assessed as decrease in labeled gB envelope glycoprotein at 100 uM after 2 hrs by electron microscopy", "type": "functional, organism-based", "how_it_was_run": "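Purified HSV-1 F1 virions were treated with 100 μM EGCG for 2 h, fixed in glutaraldehyde/paraformaldehyde and LR White-embedded without osmium. Nickel-grid sections were blocked with BSA and goat serum, then labelled overnight with anti-gB or anti-gD monoclonal (1:15) and 15 nm colloidal gold. Labelled versus unlabelled particles were counted in 10 fields of 100 particles; mean ± SD.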"}, "Human alphaherpesvirus 1 [16]": {"test_system": "Human alphaherpesvirus 1", "assay": "Antiviral activity against Human herpesvirus 1 isolate P38 infected in African green monkey vero cells assessed as reduction in viral titer", "type": "functional, organism-based", "conditions": "Human alphaherpesvirus 1, isolate P38, Vero", "how_it_was_run": "(§4)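 Laboratory HSV-1 F1 or patient-swab HSV-1 isolates were prepared as clarified Vero supernatants. They were incubated 1 h with a range of EGCG concentrations in RPMI 1640/1% FCS at pH 7.4. Titres were determined on Vero cells by 5-day CPE endpoint (Reed-Muench). IC99 was read graphically as 99% titre drop from untreated; mean ± SD, three experiments.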"}, "Human alphaherpesvirus 1 [17]": {"test_system": "Human alphaherpesvirus 1", "assay": "Antiviral activity against Human herpesvirus 1 isolate P42 infected in African green monkey vero cells assessed as reduction in viral titer", "type": "functional, organism-based", "conditions": "Human alphaherpesvirus 1, isolate P42, Vero", "how_it_was_run": "as §4"}, "Human alphaherpesvirus 1 [18]": {"test_system": "Human alphaherpesvirus 1", "assay": "Antiviral activity against Human herpesvirus 1 isolate P15 infected in African green monkey vero cells assessed as reduction in viral titer at 100 uM", "type": "functional, organism-based", "how_it_was_run": "as §4"}, "Human alphaherpesvirus 1 [19]": {"test_system": "Human alphaherpesvirus 1", "assay": "Antiviral activity against Human herpesvirus 1 isolate P25 infected in African green monkey vero cells assessed as reduction in viral titer at 100 uM", "type": "functional, organism-based", "how_it_was_run": "as §4"}, "Human alphaherpesvirus 2 [20]": {"test_system": "Human alphaherpesvirus 2", "assay": "Antiviral activity against Human herpesvirus 2 isolate P2 infected in African green monkey CV1 cells assessed as log reduction in viral titer at 12.5 uM", "type": "functional, CV-1", "how_it_was_run": "(§5)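 HSV-2 (clinical swab isolates or strain 333) was grown in CV-1 cells and used as clarified supernatant. Virus was exposed to graded EGCG for 1 h in RPMI 1640 with 1% FCS, pH 7.4. Tenfold dilutions were titrated on CV-1 cells, three wells each, 5 days at 37°C, scoring CPE. TCID50 was calculated by Reed-Muench. IC99 was read graphically as 99% titer drop from the zero-concentration titer. Mean of three experiments.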"}, "Human alphaherpesvirus 2 [21]": {"test_system": "Human alphaherpesvirus 2", "assay": "Antiviral activity against Human herpesvirus 2 isolate P11 infected in African green monkey CV1 cells assessed as log reduction in viral titer at 12.5 uM", "type": "functional, CV-1", "how_it_was_run": "(§6)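 HSV-2 patient-swab isolates were grown as clarified CV-1 supernatants and incubated 1 h with a range of EGCG concentrations (RPMI 1640/1% FCS, pH 7.4). They were titrated on CV-1 cells from 10-fold dilutions by 5-day CPE at 37°C, with Reed-Muench TCID50. IC99 was derived graphically as 99% reduction from zero-drug titre; mean ± SD, three experiments.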"}, "Human alphaherpesvirus 2 [22]": {"test_system": "Human alphaherpesvirus 2", "assay": "Antiviral activity against Human herpesvirus 2 isolate P22 infected in African green monkey CV1 cells assessed as log reduction in viral titer at 12.5 uM", "type": "functional, CV-1", "how_it_was_run": "as §5"}, "Human alphaherpesvirus 2 [23]": {"test_system": "Human alphaherpesvirus 2", "assay": "Antiviral activity against Human herpesvirus 2 isolate P2 infected in African green monkey CV1 cells assessed as log reduction viral titer at 50 uM", "type": "functional, CV-1", "how_it_was_run": "as §5"}, "Human alphaherpesvirus 2 [24]": {"test_system": "Human alphaherpesvirus 2", "assay": "Antiviral activity against Human herpesvirus 2 isolate P11 infected in African green monkey CV1 cells assessed as log reduction viral titer at 50 uM", "type": "functional, CV-1", "how_it_was_run": "as §6"}, "Human alphaherpesvirus 2 [25]": {"test_system": "Human alphaherpesvirus 2", "assay": "Antiviral activity against Human herpesvirus 2 isolate P22 infected in African green monkey CV1 cells assessed as log reduction viral titer at 50 uM", "type": "functional, CV-1", "how_it_was_run": "as §5"}, "Human alphaherpesvirus 2 [26]": {"test_system": "Human alphaherpesvirus 2", "assay": "Antiviral activity against Human herpesvirus 2 isolate P27 infected in African green monkey CV1 cells assessed as log reduction viral titer at 50 uM", "type": "functional, CV-1", "how_it_was_run": "as §5"}},
  "note": "Activity calls are given as the source filed them. The calls are words filed in the database; no cut-off is given here.",
  "data": [
    {"smiles": "O=C(O[C@@H]1Cc2c(O)cc(O)cc2O[C@@H]1c1cc(O)c(O)c(O)c1)c1cc(O)c(O)c(O)c1", "note": "[EPIGALOCATECHIN GALLATE]", "values": [
      {"measurement": "FC", "setting": "Human alphaherpesvirus 2 [1]", "value": 4},
      {"measurement": "FC", "setting": "Human alphaherpesvirus 2 [2]", "value": 2},
      {"measurement": "FC", "setting": "Human alphaherpesvirus 2 [3]", "value": 2},
      {"measurement": "FC", "setting": "Human alphaherpesvirus 2 [4]", "value": 2},
      {"measurement": "FC", "setting": "Human alphaherpesvirus 2 [5]", "value": 3},
      {"measurement": "FC", "setting": "Human alphaherpesvirus 2 [6]", "value": 3},
      {"measurement": "FC", "setting": "Human alphaherpesvirus 1 [7]", "value": 3},
      {"measurement": "FC", "setting": "Human alphaherpesvirus 1 [8]", "value": 3},
      {"measurement": "FC", "setting": "Human alphaherpesvirus 1 [9]", "value": 2},
      {"measurement": "FC", "setting": "Human alphaherpesvirus 1 [10]", "value": 2},
      {"measurement": "FC", "setting": "Human alphaherpesvirus 1 [11]", "value": 2},
      {"measurement": "FC", "setting": "Human alphaherpesvirus 1 [12]", "value": 3},
      {"measurement": "FC", "setting": "Human alphaherpesvirus 2 [13]", "value": ">=3"},
      {"measurement": "Activity", "setting": "Human alphaherpesvirus 1 [14]", "value": "Active"},
      {"measurement": "Activity", "setting": "Human alphaherpesvirus 1 [15]", "value": "Active"},
      {"measurement": "IC99", "setting": "Human alphaherpesvirus 1 [16]", "value": 48.2, "unit": "µM"},
      {"measurement": "IC99", "setting": "Human alphaherpesvirus 1 [17]", "value": 49.1, "unit": "µM"},
      {"measurement": "Activity", "setting": "Human alphaherpesvirus 1 [18]", "value": "Active"},
      {"measurement": "Activity", "setting": "Human alphaherpesvirus 1 [19]", "value": "Active"},
      {"measurement": "FC", "setting": "Human alphaherpesvirus 2 [20]", "value": ">=2"},
      {"measurement": "FC", "setting": "Human alphaherpesvirus 2 [21]", "value": ">=2"},
      {"measurement": "FC", "setting": "Human alphaherpesvirus 2 [22]", "value": ">=2"},
      {"measurement": "FC", "setting": "Human alphaherpesvirus 2 [23]", "value": ">4"},
      {"measurement": "FC", "setting": "Human alphaherpesvirus 2 [24]", "value": ">4"},
      {"measurement": "FC", "setting": "Human alphaherpesvirus 2 [25]", "value": ">4"},
      {"measurement": "FC", "setting": "Human alphaherpesvirus 2 [26]", "value": ">4"}
    ]}
  ]
}
